We go through one compound from ChEMBL document CHEMBL4673249, “Anticancer Effects of Honokiol via Mitochondrial Dysfunction Are Strongly Enhanced by the Mitochondria-Targeting Carrier Berberine” (J Med Chem, 2020).

Each structure is given as a SMILES string. Activity calls are given as the source filed them. The calls are words filed in the database; no cut-off is given here.

For series [1], the system named is HepG2. Put plainly: Induction of morphological changes in human HepG2 cells assessed as effect on number of vacuoles at 3 uM after 24 hrs in presence of z-VAD-fmk by microscopic analysis. The series is classed as functional, cell-based. The method, boiled down:
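HepG2 cells preincubated with or without z-VAD-fmk (20 μM, 2 h), then treated with 3 μM compound. Vacuole number and size judged from optical microscopy images.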

The subject of series [2] is HepG2. The series is described as follows: Induction of apoptosis in human HepG2 cells assessed as late apoptotic cells at 2 uM after 24 hrs by annexin V/propidium iodide staining based flow cytometric analysis (reference value: 3.22%). The series is classed as functional.
The test system of series [3] is HepG2. The series is described as follows: Induction of apoptosis in human HepG2 cells assessed as accumulation of AIF in cytoplasm at 4 uM after 24 hrs by immunofluorescence assay. The class given is functional, cell-based. The gist of the method:
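HepG2 cells in glass-bottom dishes given 4 μM for 24 h. Fixed in methanol:acetone (1:1) for 10 min, blocked with 5% BSA for 1 h at room temperature. Anti-AIF antibody applied overnight at 4 °C, then Alexa Fluor 594 secondary; nuclei stained with DAPI. Imaged by confocal microscopy.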

Another series concerns A549. Put plainly: Antiproliferative activity against human A549 cells assessed as reduction in cell viability after 48 hrs by MTT assay. Particulars: A549, 48 h. The series is classed as functional, cell-based. The method, boiled down:
(§1)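 Cell lines grown at 37 °C in 5% CO2: A2780, A549, HL7702 and PC3 in RPMI 1640; HT29 in McCoy's 5A; HepG2 and PANC-1 in DMEM; all media with 10% FBS and penicillin/streptomycin. Cells seeded and left overnight, then exposed to compound for 48 h. MTT (5 mg/mL solution) added for 4 h at 37 °C, formazan dissolved in DMSO, absorbance read at 570 nm. IC50 taken from viability; run in triplicate.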

Another series deals with HepG2 (Homo sapiens). Put plainly: Induction of morphological changes in human HepG2 cells assessed as accumulation of cytoplasmic vacuoles at 4 uM after 24 hrs by optical microscopic method.
In series [4] the test system is HepG2. The series is described as follows: Induction of cell death in human HepG2 cells at 3 uM after 24 hrs in presence of 3-MA by MTT assay. The series is classed as functional, cell-based. The gist of the method:
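HepG2 cells given 3 μM for 24 h together with CQ (10 μM) or 3-MA (1 mM). Viability measured by MTT with absorbance read at 570 nm.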

Series [5] relates to HepG2. Put plainly: Induction of ROS generation in human HepG2 cells at 2 uM measured up to 24 hrs by DCFH-DA staining based flow cytometric analysis. The class given is functional, cell-based. Particulars: time hrs <=24. The method, boiled down: (§2)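 HepG2 cells treated for the stated time, then loaded with 10 μM DCFH-DA in FBS-free medium for 30 min in the dark. Washed twice with PBS, trypsinized, pelleted at 1200 rpm for 5 min, resuspended in PBS and read by flow cytometry. Kit Rosup reagent served as positive agent.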

Series [6] has as its system HepG2. Put plainly: Induction of cell death in human HepG2 cells assessed as reduction in cell viability after 24 hrs in presence of z-VAD-fmk by MTT assay. The series is classed as functional, cell-based. The method, boiled down:
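HepG2 cells pretreated with 20 μM z-VAD-fmk for 2 h, then exposed to a range of doses. Viability measured by MTT: 4 h at 37 °C, formazan in DMSO, absorbance at 570 nm.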

The subject of another series is PC-3. The series is described as follows: Induction of morphological changes in human PC3 cells assessed as accumulation of cytoplasmic vacuoles at 4 uM after 24 hrs by optical microscopic method. The series is classed as functional, cell-based. The gist of the method:
(§3)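 Cells grown at 37 °C, 5% CO2 in media with 10% FBS and penicillin/streptomycin, then treated with compound. Cytoplasmic vacuoles judged by optical microscopy. Time course at 4 μM, or 10 h exposure across increasing concentrations.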

Series [7] relates to HepG2. The series is described as follows: Induction of apoptosis in human HepG2 cells assessed as early apoptotic cells at 4 uM after 24 hrs by annexin V/propidium iodide staining based flow cytometric analysis (reference value: 1.29%). The class given is functional.
Series [8] concerns HepG2. The series is described as follows: Induction of mitochondrial dysfunction in human HepG2 cells assessed as […] at 1 to 4 uM after 24 hrs by JC-1 staining based flow cytometric analysis. The series is classed as functional, cell-based. Particulars: dose 1-4 µM.
In the next series the test system is HT-29. The series is described as follows: Induction of morphological changes in human HT29 cells assessed as accumulation of cytoplasmic vacuoles at 4 uM after 24 hrs by optical microscopic method. The series is classed as functional, cell-based. The gist of the method: as §3
Series [9] deals with HepG2. The series is described as follows: Induction of apoptosis in human HepG2 cells assessed as early apoptotic cells at 1 uM after 24 hrs by annexin V/propidium iodide staining based flow cytometric analysis (reference value: 1.29%). The series is classed as functional.
Series [10] relates to HepG2. Put plainly: Induction of mitochondrial dysfunction in human HepG2 cells assessed as increase in MPTP opening at 1 to 4 uM after 24 hrs by JC-1 staining based flow cytometric analysis. The series is classed as functional, cell-based. To be noted: dose 1-4 µM.
The subject of series [11] is HepG2. The series is described as follows: Induction of apoptosis in human HepG2 cells assessed as decrease in pro-caspase 12 protein expression at 1 to 4 uM after 24 hrs by Western blot analysis. The series is classed as functional, cell-based. To be noted: dose 1-4 µM. The gist of the method:
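HepG2 cells lysed in RIPA on ice for 20 min; protein measured by BCA. Lysates run on 10% SDS-PAGE and transferred to PVDF. Membranes blocked in 5% nonfat milk/TBST for 2 h, incubated with primary antibodies overnight at 4 °C, then HRP secondary antibody; bands detected by ECL.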

Series [12] relates to L02. Put plainly: Antiproliferative activity against human L02 cells assessed as reduction in cell viability after 48 hrs by MTT assay. The class given is cell-based. To be noted: L02, 48 h. The gist of the method:
as §1

Series [13] relates to HepG2. The series is described as follows: Induction of morphological changes in human HepG2 cells assessed as accumulation of vacuoles at 3 uM after 24 hrs in presence of CQ by microscopic method. The class given is functional, cell-based. The method, boiled down: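 HepG2 cells given 3 μM compound for 24 h with chloroquine (10 μM) or 3-methyladenine (1 mM). Vacuolization and viability examined, viability by MTT.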

Series [14] has as its system HepG2. The series is described as follows: Induction of apoptosis in human HepG2 cells assessed as late apoptotic cells at 1 uM after 24 hrs by annexin V/propidium iodide staining based flow cytometric analysis (reference value: 3.22%). The class given is functional.
Series [15] deals with L02. Put plainly: Induction of morphological changes in human L02 cells assessed as accumulation of cytoplasmic vacuoles at 4 uM after 24 hrs by optical microscopic method. The class given is cell-based. To be noted: l02, 24 h. The gist of the method: as §3
In series [16] the test system is HepG2. Put plainly: Induction of ROS generation in human HepG2 cells after 24 hrs by DCFH-DA staining based flow cytometric analysis. The series is classed as functional, cell-based. The gist of the method: as §2
Series [17] deals with HepG2. The series is described as follows: Induction of mitochondrial dysfunction in human HepG2 cells assessed as dispersive puncta formation at 2 to 4 uM after 12 hrs by calcein-AM staining based fluorescence microscopic analysis. The series is classed as functional, cell-based. To be noted: dose 2-4 µM. The gist of the method:
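HepG2 cells in glass-bottom plates treated for 12 h. Co-loaded with 1.5 μM calcein-AM and 5 mM CoCl2 in DMEM at 37 °C for 20 min; CoCl2 quenches cytosolic calcein. Washed three times with PBS and imaged by fluorescence microscopy through a 525-nm bandpass filter.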

Series [18] relates to HepG2. The series is described as follows: Antitumour activity against human HepG2 cells xenografted in AB zebrafish assessed as inhibition of cell growth at 0.8 to 2.4 uM after 48 hrs by cell tracker CM-Dil based laser confocal microscopic method. The series is classed as functional. Particulars: dose 0.8-2.4 µM. The method, boiled down: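 Wild-type AB zebrafish embryos raised at 28 °C in embryo medium (5.0 mM NaCl, 0.17 mM KCl, 0.4 mM CaCl2, 0.16 mM MgSO4). HepG2 cells labelled with CM-DiI, microinjected into 2-day-old larvae. At 4 h post-injection, larvae with the same injection spot were grouped (about 15–20 per group, three wells each). Exposed to 0.8, 1.6 or 2.4 μM in the water for 48 h; doxorubicin 1.0 μM as reference. Tumour fluorescence intensity measured by confocal microscopy.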

Turning to `C=CCc1ccc(O)c(-c2ccc(OCCCCCc3c4[n+](cc5c(OC)c(OC)ccc35)CCc3cc5c(cc3-4)OCO5)c(CC=C)c2)c1.[I-]`, the result in the series on HepG2 [1] was inactive. Besides, the Activity in the series with HepG2 [2] is 3.51%; in the series with HepG2 [7], 7.91%; with HepG2 [9], 3.27%; in the series with HepG2 [14] it was 3.21%; in the series with L02 [15] it was “Active”; in the series on HepG2 [16] it was “Dose-dependent effect”. Further, the result in the series on HepG2 [3], in the series with HepG2 (Homo sapiens), in the series with HepG2 [4], in the series with HepG2 [5], with HepG2 [6] and in the series with PC-3 was Active. The result with HepG2 [8], in the series on HT-29, in the series on HepG2 [10], in the series on HepG2 [11], in the series on HepG2 [13] and in the series with HepG2 [17] was Active. Also, the IC50 in the series with A549 is 3 µM; with L02 [12] it was 4.61 µM. The “growth inhibition (GI)” value with HepG2 [18] is “Active”.
